Active and inactive are the calls of the source.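 Rule for the calls: active = current rise at least 3 SD above the untreated control mean in each of two repeat wells; inactive = the rest.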
Target: Potassium voltage-gated channel subfamily KQT member 1 (Homo sapiens) (UniProt P51787)
Experiment: KCNQ1 activators by electrophysiology – IonWorks patch clamp, KCNQ1-CHO cells, orthogonal assay for KCNQ1 potentiator project, confirmation (AID 493184)
Conditions: automated patch clamp current, at 10 µM
Outline: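 Material: KCNQ1-expressing CHO cells; doses: 10 µM final, single point; probe or stimulus: voltage step from -90 mV holding to +40 mV, 2,000 ms; signal: automated voltage clamp, amphotericin B perforated patch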

Potassium voltage-gated channel subfamily KQT member 1 (Homo sapiens), sequence (P51787 whole entry, looked up): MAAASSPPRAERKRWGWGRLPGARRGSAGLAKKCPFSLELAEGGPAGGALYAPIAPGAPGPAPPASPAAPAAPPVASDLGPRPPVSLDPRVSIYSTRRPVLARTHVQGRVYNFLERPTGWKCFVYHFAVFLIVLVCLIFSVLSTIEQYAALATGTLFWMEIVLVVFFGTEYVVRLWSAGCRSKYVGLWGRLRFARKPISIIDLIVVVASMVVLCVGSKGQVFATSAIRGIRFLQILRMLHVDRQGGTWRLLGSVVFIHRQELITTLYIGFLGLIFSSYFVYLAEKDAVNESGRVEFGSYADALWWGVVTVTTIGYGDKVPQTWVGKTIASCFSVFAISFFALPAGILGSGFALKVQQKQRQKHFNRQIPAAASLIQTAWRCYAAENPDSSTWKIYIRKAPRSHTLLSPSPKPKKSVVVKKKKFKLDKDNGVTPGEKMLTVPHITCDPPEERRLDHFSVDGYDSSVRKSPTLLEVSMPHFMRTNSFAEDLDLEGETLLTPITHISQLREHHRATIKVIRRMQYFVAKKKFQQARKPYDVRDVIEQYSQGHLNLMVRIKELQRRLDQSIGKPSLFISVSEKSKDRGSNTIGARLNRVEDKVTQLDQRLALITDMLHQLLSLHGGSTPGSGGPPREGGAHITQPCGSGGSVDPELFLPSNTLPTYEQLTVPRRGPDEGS

Row | Compound | outcome
1 | CCCCCCCCCCC[N+](C)(C)CC/C=C1/c2ccccc2Sc2ccc(Cl)cc21 | inactive
2 | CCCCCCCCCCCCC/C=C/[C@@H](O)[C@@H](N)CO | inactive
3 | COc1ccc(/C(O)=C2/C(=O)C(=O)N(CCCN(C)C)C2c2ccc(Cl)cc2)cc1OC (stereo not given) | inactive
4 | CN(C(=O)c1cc(COc2c(F)cccc2F)on1)C1CCOC1 (stereo not given) | inactive
5 | CCN(CC)CC(=O)Nc1ccc2c(c1)Nc1ccccc1CC2 | inactive
6 | C=CCC(=O)N1CCC(n2nccc2NC(=O)CCOc2ccccc2)CC1 | inactive
7 | O=[N+]([O-])c1ccc(/C([O-])=C(/C(=S)NCc2ccco2)[n+]2ccccc2)cc1 | inactive
8 | Cc1ccc(C(=O)NCCC(=O)NCc2cc(=O)n(C)c(=O)n2C)cc1 | inactive
9 | CCC(=O)NNc1nc2c(Cl)cccc2s1 | inactive
10 | CC1(C)CC[C@]2(C(=O)O)CC[C@]3(C)C(=CCC4[C@@]5(C)CC[C@H](O)C(C)(C)C5[C@H](O)C[C@]43C)[C@@H]2C1 (stereo not given in full) | inactive
11 | COc1ccccc1/C=C1\N=C(C(C)(C)C)OC1=O | inactive
12 | CCCCc1nc2sc3c(SCCN(C)C)ncnc3c2c2c1CCC2 | inactive
13 | CCC1(c2ccc(Cl)cc2)NC(=S)N(c2ccc(C)cc2)N1 (stereo not given) | inactive
14 | Cc1ccccc1-n1cnnc1SCC(=O)N1CCN(c2ccccc2)CC1 | inactive
15 | CCOc1ccc(-c2noc(CCC(=O)NC3CCCC3)n2)cc1OC | inactive
16 | COc1cc(Br)cc(/C=N/c2ncn[nH]2)c1O | inactive
17 | O=C(CSc1nc(=O)n2ccccc2n1)NCc1ccccc1 | inactive
18 | COc1cc(C2C(C#N)=C(N)Oc3cc(O)ccc32)cc2c1OCO2 (stereo not given) | inactive
19 | CCOc1ccc(C(C#N)N2CCOCC2)cc1OC (stereo not given) | inactive
20 | CS(=O)(=O)c1ccc(C(=O)OCc2nnc(-c3ccc(Cl)cc3)o2)cc1[N+](=O)[O-] | inactive

Row | Compound | outcome
21 | CCOC(=O)c1sc2ncnc(NCC(c3cccs3)N(C)C)c2c1C (stereo not given) | inactive
22 | CCCN1CCC(NC(=S)Nc2cccc(Cl)c2Cl)CC1 | inactive
23 | Cc1nn(-c2ccccc2)nc1C(=O)NNC(=O)c1cccc2ccccc12 | inactive
24 | Cc1cc(Cl)n2nc(C)c(-c3ccc(Cl)cc3)c2n1 | inactive
25 | O=C(CSc1cccc[n+]1[O-])c1cc(Cl)ccc1Cl | inactive
26 | Cc1ccc(C(=O)CC(=O)COc2ccc(Cl)cc2C)cc1 | inactive
27 | COc1cccc2sc(N(CCCN(C)C)C(=O)CCS(=O)(=O)c3ccccc3)nc12 | inactive
28 | CC(CCc1ccccc1)NC(=S)NC(=O)c1ccco1 (stereo not given) | inactive
29 | N#C/C(=C/c1cn(-c2ccccc2)nc1-c1cccc(S(=O)(=O)N2CCOCC2)c1)C(=O)NCc1ccco1 | inactive
30 | COc1ccc(-n2c(=S)[nH]c3c(oc4ccccc43)c2=O)cc1 | inactive
31 | COC(=O)[C@@H]1CCCN1C(=O)CCc1nnc(CCC2CCCCC2)o1 | inactive
32 | CC1=NN(C(N)=S)C(=O)C1N=Nc1cccc(Cl)c1C (stereo not given) | inactive
33 | OC1(c2ccc(Br)cc2)CCNCC1 | inactive
34 | CC1CCCC(NC(=S)NC(=O)c2cncc(Br)c2)C1C (stereo not given) | inactive
35 | CCc1ccc(/C=C/C(=O)C2C(=O)c3ccccc3C2=O)cc1 | inactive
36 | C/C(=N\Nc1nc2ccccc2[nH]1)c1ccc(Cl)s1 | inactive
37 | O=c1c(O)c(-c2cccs2)oc2ccccc12 | inactive
38 | CCN(C(=O)COC(=O)C(Cc1ccccc1)N1C(=O)c2ccccc2C1=O)C1CCS(=O)(=O)C1 (stereo not given) | inactive
39 | CS(=O)(=O)N1CCN(c2ccccc2NC(=O)CSc2nnc(-c3ccco3)o2)CC1 | inactive
40 | Cc1sc2nc(CN3CCOCC3)[nH]c(=S)c2c1C | inactive
